# Reference: ChEMBL document CHEMBL4715793 (J Med Chem, 2016)
# Calls of active or inactive are those of the source. The calls are words filed in the database; no cut-off is given here.
# Assays:
# [1] = Selectivity index, ratio of CC50 for cytotoxicity against human Huh7.5 cells assessed as reduction in cell viability incubated for 72 hrs by MTT assay to EC50 for antiviral activity against HCV genotype 2a J6/JFH/JC1 infected in human Huh7.5 cells assessed as reduction in viral RNA levels measured after 72 hrs by qRT-PCR analysis; format: toxicity, cell-based; conditions: read-out: Ratio CC50/EC50
# [2] = Antiviral activity against HCV subtype 2a J6/JFH/JC1 infected in human Huh7.5 cells assessed as reduction in viral RNA levels measured after 72 hrs by qRT-PCR analysis; conditions: Hepatitis C virus, J6/JFH/JC1, Huh7.5, 72 h
# [3] = Cytotoxicity against human Huh7.5 cells assessed as reduction in cell viability incubated for 72 hrs by MTT assay; format: cell-based
# Outline: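 Huh7.5 cells seeded at 3 × 10^4/cm2, grown 24 h, then exposed to compound for 72 h. Viability read by MTT assay. CC50 by Reed & Muench method, mean ± SD from three independent experiments.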
# [4] = Resistance ratio of EC50 for antiviral activity against HCV J6/JFH/JC1 harboring D168V mutant infected in human Huh7.5 cells to EC50 for antiviral activity against wild-type HCV J6/JFH/JC1 infected in human Huh7.5 cells; format: functional
# [5] = system: Hepatitis C virus; experiment: Antiviral activity against HCV J6/JFH/JC1 harboring D168V mutant infected in human Huh7.5 cells assessed as inhibition of viral replication measured after 72 hrs by qRT-PCR analysis; format: functional, organism-based, Hepacivirus hominis; conditions: J6/JFH/JC1, Huh7.5, 72 h
# [6] = system: Hepatitis C virus; experiment: Antiviral activity against wild-type HCV J6/JFH/JC1 infected in human Huh7.5 cells assessed as inhibition of viral replication measured after 72 hrs by qRT-PCR analysis; format: functional, organism-based, Hepacivirus hominis; conditions: J6/JFH/JC1, Huh7.5, 72 h
# Outline: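 Huh7.5 cells seeded at 3 × 10^4/cm2 and incubated 24 h. Infected with wild-type HCVcc stock (45 IU/cell) with compound or solvent control added at the same time. After 72 h, intracellular RNA measured by one-step qRT-PCR and core protein by Western blot. EC50 by Reed & Muench method, mean ± SD from three independent experiments.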
# [7] = biological target: T1, Chondroitin sulfate N-acetylgalactosaminyltransferase 1 (Homo sapiens) (UniProt Q8TDX6); experiment: Destabilization of CSGalNacT-1 in human Huh7.5 cells assessed as down regulation of CSGalNacT-1 protein levels measured after 72 hrs by Western blot analysis; format: cell-based; conditions: dose 0.2-25 µM
# T1 sequence (whole entry): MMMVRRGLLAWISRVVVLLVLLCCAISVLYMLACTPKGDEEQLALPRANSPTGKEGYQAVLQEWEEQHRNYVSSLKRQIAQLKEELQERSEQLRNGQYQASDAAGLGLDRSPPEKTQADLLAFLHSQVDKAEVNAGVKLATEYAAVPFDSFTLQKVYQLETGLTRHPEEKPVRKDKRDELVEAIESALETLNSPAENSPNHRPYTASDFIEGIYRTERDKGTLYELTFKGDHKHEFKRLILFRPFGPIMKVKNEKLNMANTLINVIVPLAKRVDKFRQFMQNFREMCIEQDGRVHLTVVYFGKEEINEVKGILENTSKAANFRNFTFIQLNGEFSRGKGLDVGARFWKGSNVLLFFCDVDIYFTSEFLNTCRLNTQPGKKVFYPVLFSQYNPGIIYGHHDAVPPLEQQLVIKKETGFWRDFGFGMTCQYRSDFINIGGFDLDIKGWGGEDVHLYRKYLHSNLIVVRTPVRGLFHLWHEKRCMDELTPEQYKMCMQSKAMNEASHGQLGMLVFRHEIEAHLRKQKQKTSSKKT
# [8] = Inhibition of NS5A in HCV genotype 1b infected in HuH7.5Lcu-Neo cells assessed as reduction in viral replication by luciferase reporter gene assay; format: cell-based, Hepatitis C virus subtype 1b; conditions: Hepatitis C virus
# [9] = system: Hepatitis C virus; experiment: Antiviral activity against HCV J6/JFH/JC1 harboring A156T mutant infected in human Huh7.5 cells assessed as inhibition of viral replication measured after 72 hrs by qRT-PCR analysis; format: functional, organism-based, Hepacivirus hominis; conditions: J6/JFH/JC1, Huh7.5, 72 h
# [10] = system: Hepatitis C virus; experiment: Antiviral activity against HCV subgenomic replicon harboring I377-3'del.S infected in human GS4.3 cells assessed as inhibition of viral replication at 6.25 to 25 uM after 72 hrs by qRT-PCR analysis; format: functional, organism-based; conditions: Hepacivirus hominis, dose 6.25-25 µM
# Outline: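 GS4.3 cells (Huh7 carrying HCV subgenomic replicon I377-3′del.S) seeded at 3 × 10^4/cm2, after 24 h treated with compound or solvent control. After 72 h intracellular RNA extracted and replicon RNA measured by qRT-PCR. Cytotoxicity checked by MTT at 72 h.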
# [11] = system: Hepatitis C virus; experiment: Antiviral activity against HCV J6/JFH/JC1 harboring S282T mutant infected in human Huh7.5 cells assessed as inhibition of viral replication measured after 72 hrs by qRT-PCR analysis; format: functional, organism-based, Hepacivirus hominis; conditions: J6/JFH/JC1, Huh7.5, 72 h
Structure (SMILES),EC50 [2],selectivity ratio at 72 h [1],CC50 at 72 h [3],other results
COc1cc(/C=C/c2cccs2)c(C(=O)O)c(O)c1CC=C(C)C,3.7 µM,22,83 µM,
COc1ccc2c(O[C@@H]3C[C@H]4C(=O)N[C@]5(C(=O)NS(=O)(=O)C6CC6)C[C@H]5/C=C\CCCCN(C)C(=O)[C@@H]4C3)cc(-c3nc(C(C)C)cs3)nc2c1C,,,,Ratio EC50 [4]: 23.3; EC50 [5]: 0.93 µM; EC50 [6]: 40 nM
COc1cc(CCc2ccccc2)c(C(=O)O)c(O)c1CC=C(C)C [AMORFRUTIN A],1.68 µM,35,59.4 µM,
COC(=O)c1c(O)cc(OC)cc1/C=C/c1ccccc1,,,,Activity [7]: Dose-dependent effect
C/C=C/C[C@@H](C)[C@@H](O)[C@H]1C(=O)N[C@@H](CC)C(=O)N(C)[C@H](C)C(=O)N(CC)[C@@H](C(C)C)C(=O)N[C@@H](C(C)C)C(=O)N(C)[C@@H](CC(C)C)C(=O)N[C@@H](C)C(=O)N[C@H](C)C(=O)N(C)[C@@H](CC(C)C)C(=O)N(C)[C@@H](CC(C)C)C(=O)N(C)[C@@H](C(C)C)C(=O)N1C [ALISPORIVIR],,,,EC50 [8]: 0.0158 µM
CCC[C@H](NC(=O)[C@@H]1[C@H]2CCC[C@H]2CN1C(=O)[C@@H](NC(=O)[C@@H](NC(=O)c1cnccn1)C1CCCCC1)C(C)(C)C)C(=O)C(=O)NC1CC1,0.008 µM,5700,44.9 µM,EC50 [9]: 0.62 µM; EC50 [6]: 20 nM; Activity [10]: Active
CC/C=C/c1cc(OC)c(CC=C(C)C)c(O)c1C(=O)OC,24.8 µM,4,89.3 µM,
CC(C)OC(=O)[C@H](C)N[P@](=O)(OC[C@H]1O[C@@H](n2ccc(=O)[nH]c2=O)[C@](C)(F)[C@@H]1O)Oc1ccccc1 [SOFOSBUVIR],,,,EC50 [11]: 0.29 µM
CC/C=C/c1cc(OC)c(CC=C(C)C)c(O)c1C(=O)O,1.02 µM,71,72.9 µM,
COC(=O)c1c(CCc2ccccc2)cc(OC)c(CC=C(C)C)c1O,16.1 µM,8,122 µM,
COC(=O)N[C@H](C(=O)N1CCC[C@H]1c1ncc(-c2ccc(-c3ccc(-c4cnc([C@@H]5CCCN5C(=O)[C@@H](NC(=O)OC)C(C)C)[nH]4)cc3)cc2)[nH]1)C(C)C,,,,EC50 [6]: 0.0177 nM

# Further lines, with some results ahead:
EC50 [2],Structure (SMILES),selectivity ratio at 72 h [1],CC50 at 72 h [3],other results
13.4 µM,COc1cc(/C=C/C=C/c2ccccc2)c(C(=O)O)c(O)c1CC=C(C)C,7,96.9 µM,
1.49 µM,COc1cc(/C=C/c2ccc(F)cc2)c(C(=O)O)c(O)c1CC=C(C)C,46,69.2 µM,
5.92 µM,COc1cc(/C=C/c2ccccc2C)c(C(=O)O)c(O)c1CC=C(C)C,9,55.3 µM,
12 µM,COc1cc(/C=C/c2ccccc2)cc(O)c1CC=C(C)C,1.8,21.4 µM,
2.89 µM,COC(=O)c1c(/C=C(\C)c2ccccc2)cc(OC)c(CC=C(C)C)c1O,35,102 µM,
6.54 µM,COc1cc(/C=C/c2ccc(C)cc2)c(C(=O)O)c(O)c1CC=C(C)C,13,82.9 µM,
0.33 µM,COc1cc(/C=C/c2ccc(O)cc2)c(C(=O)O)c(O)c1CC=C(C)C,49,16.1 µM,
4.87 µM,COC(=O)c1c(/C=C/c2ccccc2)cc(OC)c(CC=C(C)C)c1O,> 41,> 200 µM,
1.7 µM,COc1cc(/C=C(\C)c2ccccc2)c(C(=O)O)c(O)c1CC=C(C)C,45,76.8 µM,
1.95 µM,COc1cc(/C=C/c2cccc(C)c2)c(C(=O)O)c(O)c1CC=C(C)C,42,82.5 µM,
1.03 µM,COc1cc(/C=C/c2ccccc2Cl)c(C(=O)O)c(O)c1CC=C(C)C,39,39.5 µM,
4.13 µM,CCOC(=O)c1c(/C=C/c2ccccc2)cc(OC)c(CC=C(C)C)c1O,47,195 µM,
